In the library only some 6.4% were active in any assay of this set; here they are far more common.
CHOP inh – CHOP inhibition in unfolded protein response; CHO-K1 CHOP-promoter luciferase, tunicamycin-induced, 15-18 h; inhibition, % at 10 µM; 220,000 tested, 3.8% active;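 active = compounds that reduced the stress-induced luciferase reporter signal by more than about 70% of percent inhibition, limit read from the data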;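 note: 0% = tunicamycin plus vehicle and 100% = wells without tunicamycin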
WT yeast gro inh – growth inhibition of WT yeast, mitochondrial fusion screen; mitochondrial fusion phenotypic screen, WT strain; inhibition, % at 10 µM; 190,000 tested, 2.1% active; AID 1362; in the data active = inhibition above about 58%; tested in S. cerevisiae
NR3A LBD binder – modulates the human NR3A ligand-binding domain. 340,000 tested, 2.5% active. NR3A LBD differential scanning fluorimetry, Tm shift; 0% = protein alone, 100% = glycine-bound protein. Tm shift relative to glycine control, % at 25 µM;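 active = melting temperature shift of at least 10% of the positive control shift, at one fixed dose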
TbMetRS inhib – blocks T. brucei methionyl-tRNA synthetase activity; purified T. brucei MetRS, ATP depletion, Kinase-Glo luminescence; inhibition, % at 11.9 µM; 360,000 tested, 0.4% active;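 active = inhibition above a per-plate cutoff of the control wells' mean inhibition plus 3 SD, cut at about 5.5% in these data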;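 note: 0% = DMSO wells median and 100% = median of wells with control inhibitor compound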
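Test system – parasite MetRS enzyme · Reagent – substrates ATP, L-methionine and bulk Escherichia coli tRNA · Doses – 11.9 µM compound single dose, 0.9% DMSO · Times – 15 min enzyme-compound preincubation, 2 h reaction, 10 min detection, 25 °C · Signal – Kinase-Glo luminescence, ATP depletion format · Controls – DMSO-only wells as low control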
EBV gp42 block – inhibitors of Epstein-Barr virus glycoprotein 42. Q1HVG2. Fluorescence polarization binding assay, mP read-out. inhibition, % (tested at 21.74 µM). 220,000 tested, 0.42% active; in the data active = inhibition above about 50%
Target sequence (Q1HVG2 whole entry, looked up): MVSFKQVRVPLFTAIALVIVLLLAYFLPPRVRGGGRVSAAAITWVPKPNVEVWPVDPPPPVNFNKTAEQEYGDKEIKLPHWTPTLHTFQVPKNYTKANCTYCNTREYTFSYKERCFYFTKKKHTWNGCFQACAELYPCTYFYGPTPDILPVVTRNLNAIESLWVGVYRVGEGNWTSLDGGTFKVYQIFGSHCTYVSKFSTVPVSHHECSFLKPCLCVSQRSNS
MPTP block – blocks calcium-induced mitochondrial swelling. isolated mouse mitochondria, Ca2+ swelling absorbance, 30 min. AID 602449. inhibition, % at 10 µM. 360,000 tested, 1.4% active;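 active = inhibition of 50% or more, scaled per plate between neutral and stimulator controls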;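 note: 0% = DMSO wells given calcium and 100% = 1 mM EGTA wells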
MPTP counter – mitochondrial membrane potential, counter-screen | shares compounds with MPTP block | isolated mitochondria, Rhodamine 123 fluorescence | inhibition, % at 10 µM | 5,000 tested, 78% active | AID 624504; in the data active = inhibition above about 22%;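 note: 0% = DMSO vehicle and 100% = positive control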
MPTP abs DR – MPTP inhibition, dose response swelling confirmation; shares compounds with MPTP block; isolated mitochondria swelling, absorbance; IC50, µM; 780 tested, 58% active; in the data active = IC50 below about 20 µM
MPTP counter DR – active in counter-screen for permeability transition pore inhibitors | shares compounds with MPTP block | isolated mitochondria counterscreen, fluorescence read-out | IC50, µM | 780 tested, 49% active | AID 651564; in the data active = IC50 below about 80 µM
An asterisk follows results filed as active.

Screening CC(C)n1cc(CN2CCC(C(=O)Nc3ccc(Oc4ccccc4F)cc3)CC2)cn1 returned NR3A LBD binder 1, TbMetRS inhib 0, MPTP block 83*, MPTP counter 14, MPTP abs DR 4.6* and MPTP counter DR 26*.
For O=C(NCC1CCCCC1)c1cc2ccccc2cc1O the results were NR3A LBD binder 8, TbMetRS inhib 0, MPTP block 59* and MPTP counter 81*.
For O=c1cc(-c2ccco2)oc2c1ccc1ccccc12 the results were CHOP inh 17, WT yeast gro inh 20, NR3A LBD binder -1, TbMetRS inhib -2, EBV gp42 block -7 and MPTP block 0.
`O=S(=O)(Nc1ccc(-c2nc3cccnc3s2)cc1)c1ccc(Cl)s1` gave CHOP inh 39, WT yeast gro inh -4, NR3A LBD binder 3, TbMetRS inhib 0, EBV gp42 block 1 and MPTP block 6.
Cc1nc2c(-c3ccc(Cl)cc3)c(C)[nH]n2c(=O)c1Cc1ccccc1 was read as CHOP inh 36, WT yeast gro inh 3, NR3A LBD binder -2, TbMetRS inhib 0, EBV gp42 block -6, MPTP block 69* and MPTP counter 91*.
`COc1ccc(C2CCCN2C(=O)Nc2ccc(Cl)cc2)cc1OC` (stereo not drawn) gave CHOP inh 16, WT yeast gro inh 14, NR3A LBD binder -1, TbMetRS inhib 0, EBV gp42 block -16 and MPTP block 0.
For c1ccc2c(c1)oc1c(NCc3ccc4c(c3)OCO4)ncnc12 the results were CHOP inh 5, WT yeast gro inh 2, NR3A LBD binder -1, TbMetRS inhib 0, EBV gp42 block -29, MPTP block 84* and MPTP counter 110*.
For Oc1cccc2c(NC(=S)Nc3ccc(OC(F)F)cc3)cccc12 the results were CHOP inh 33, WT yeast gro inh 45, NR3A LBD binder 11*, TbMetRS inhib 1, EBV gp42 block 7, MPTP block 62* and MPTP counter 80*.
`CN(c1ccccc1)S(=O)(=O)c1cccc(NC(=O)c2ccncc2)c1` gave CHOP inh 27, NR3A LBD binder -2, TbMetRS inhib 0, EBV gp42 block -11, MPTP block 96* and MPTP counter 69*.
CCOC(=O)C(NC(C)=O)C(O)c1ccc([N+](=O)[O-])cc1 (stereo not drawn) was read as CHOP inh -4, WT yeast gro inh -5, NR3A LBD binder 1, TbMetRS inhib 0, EBV gp42 block -7 and MPTP block -1.
`Cc1[nH]c2ccccc2c1/C=N/Nc1nc(Nc2ccc(F)cc2)nc(N2CCOCC2)n1` gave CHOP inh 61, WT yeast gro inh 58, NR3A LBD binder -3, TbMetRS inhib -1, EBV gp42 block -13 and MPTP block 1.
Screening Cc1ccc(NC(=O)Nc2cccc([N+](=O)[O-])c2)cc1F returned CHOP inh 64, WT yeast gro inh 38, NR3A LBD binder 34*, TbMetRS inhib 1, EBV gp42 block -7, MPTP block 105* and MPTP counter 70*.
Screening C/C(=N/NC(=O)COc1cc(C)ccc1C(C)C)C(=O)O returned CHOP inh 16, WT yeast gro inh 11, NR3A LBD binder 0, TbMetRS inhib 0, EBV gp42 block -4 and MPTP block 1.
For CCc1ccc(NC(=O)C2(c3ccccc3)CC2(Cl)Cl)cc1 (stereo not drawn) the results were CHOP inh 65, WT yeast gro inh 17, NR3A LBD binder -3, TbMetRS inhib -1, EBV gp42 block -14, MPTP block 53* and MPTP counter 72*.
`Cc1ccc(C(=O)c2coc3c2C(=O)C(=O)c2ccccc2-3)cc1` gave CHOP inh -21, WT yeast gro inh 95, NR3A LBD binder 1, TbMetRS inhib 0, EBV gp42 block -8 and MPTP block 4.
Cn1cc(S(=O)(=O)Nc2ccc3c(c2)OCCO3)cn1 was read as CHOP inh 13, WT yeast gro inh -1, NR3A LBD binder -2, TbMetRS inhib 0, EBV gp42 block -3 and MPTP block 1.
Screening CCc1c(C)sc(NC(=O)Cn2nc(C(F)(F)F)c3c2CCCC3)c1C#N returned CHOP inh 93*, WT yeast gro inh 4, NR3A LBD binder 9, TbMetRS inhib -1, EBV gp42 block -5, MPTP block 65* and MPTP counter 77*.
Cc1ccc2nc(COC(=O)c3cccnc3Cl)cc(=O)n2c1 was read as TbMetRS inhib 1 and MPTP block 0.
Screening COc1ccc(OCc2nnc(SCC(=O)NC3CCCCC3)o2)cc1 returned NR3A LBD binder -3, TbMetRS inhib -1 and MPTP block 1.
For Cc1c(N(C(=O)c2cnccn2)C2(C(=O)NC3CCCC3)CCCCC2)c(=O)n(-c2ccccc2)n1C the results were CHOP inh 6, WT yeast gro inh 7, NR3A LBD binder -2, TbMetRS inhib -1, EBV gp42 block 1 and MPTP block 0.
`CN(CC(=O)Nc1ccc(Cl)c(Cl)c1)C(=O)C12CC3CC(CC(C3)C1)C2` gave CHOP inh 27, WT yeast gro inh 76*, NR3A LBD binder 6, TbMetRS inhib 0, EBV gp42 block -6, MPTP block 64* and MPTP counter 83*.
For O=C(N/N=C/c1ccccc1)c1cccc2ccccc12 the results were NR3A LBD binder 2, TbMetRS inhib -1 and MPTP block 2.
Screening CC1CCc2c(nc3sc4c(c3c2N)CCCC4)C1 (stereo not drawn) returned CHOP inh 23, WT yeast gro inh 31, NR3A LBD binder -1, TbMetRS inhib 0, EBV gp42 block -20, MPTP block 76* and MPTP counter 84*.
Cc1ccc(NC(=O)Cc2ccc(Cl)c(Cl)c2)cc1S(=O)(=O)N(C)C was read as CHOP inh 37, WT yeast gro inh 57, NR3A LBD binder 8, TbMetRS inhib 2, EBV gp42 block -14, MPTP block 88* and MPTP counter 88*.
Screening CC(OCC(O)CNCC1COc2ccccc2O1)c1ccc(Cl)cc1 (stereo not drawn) returned CHOP inh 49, WT yeast gro inh 44, NR3A LBD binder 2, TbMetRS inhib 0, EBV gp42 block -26, MPTP block 86*, MPTP counter -6, MPTP abs DR 15* and MPTP counter DR 58*.
CC(C)(C)c1ccc(/C=N/NC(=S)NCc2ccccc2)cc1 was read as CHOP inh 65, WT yeast gro inh 0, NR3A LBD binder -4, TbMetRS inhib -1, EBV gp42 block -11 and MPTP block 2.
